According to ChEMBL document CHEMBL3392966, “Antiproliferative activity of synthetic fatty acid amides from renewable resources” (Bioorg Med Chem, 2015):
In brackets after ≈: the same amount, converted by molar mass.

Tests used:
[1] = test system: NCI-H460; assay: Antiproliferative activity against human NCI-H460 cells assessed as tumor growth inhibition after 48 hrs by sulforhodamine B assay; type: functional; conditions: NCI-H460, 48 h
In short: (§1)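 Tumor cells grown in RPMI 1640 with 5% fetal bovine serum, with penicillin/streptomycin in experimental cultures. Exposed in 96-well plates to samples in DMSO/RPMI at 0.25, 2.5, 25 and 250 µg/mL, 37 °C, 5% CO2, 48 h. Fixed with 50% trichloroacetic acid before (T0) and after treatment, protein stained with sulforhodamine B and read at 540 nm. GI50, TGI and LC50 in µg/mL from dose-response curves by non-linear regression.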

[2] = test system: U-251; assay: Antiproliferative activity against human U251 cells after 48 hrs by sulforhodamine B assay; type: functional; conditions: U-251, 48 h; in short: as §1
[3] = test system: NCI-H460; assay: Antiproliferative activity against human NCI-H460 cells after 48 hrs by sulforhodamine B assay; type: functional; conditions: NCI-H460, 48 h; in short: as §1
[4] = Antiproliferative activity against human PC3 cells assessed as tumor growth inhibition after 48 hrs by sulforhodamine B assay; type: functional; conditions: PC-3, 48 h; in short: as §1
[5] = test system: 786-0; assay: Antiproliferative activity against human 786-0 cells assessed as tumor growth inhibition after 48 hrs by sulforhodamine B assay; type: functional; conditions: 786-0, 48 h; in short: as §1
[6] = test system: NCI/ADR-RES; assay: Antiproliferative activity against human NCI/ADR-RES cells after 48 hrs by sulforhodamine B assay; type: functional; in short: as §1
[7] = test system: U-251; assay: Antiproliferative activity against human U251 cells assessed as tumor growth inhibition after 48 hrs by sulforhodamine B assay; type: functional; conditions: U-251, 48 h; in short: as §1
[8] = Antiproliferative activity against human PC3 cells after 48 hrs by sulforhodamine B assay; type: functional; conditions: PC-3, 48 h; in short: as §1
[9] = test system: MCF7; assay: Antiproliferative activity against human MCF7 cells after 48 hrs by sulforhodamine B assay; type: functional; conditions: MCF7, 48 h; in short: as §1
[10] = Antiproliferative activity against human OVCAR3 cells after 48 hrs by sulforhodamine B assay; type: functional; conditions: OVCAR-3, 48 h; in short: as §1
[11] = test system: 786-0; assay: Antiproliferative activity against human 786-0 cells after 48 hrs by sulforhodamine B assay; type: functional; conditions: 786-0, 48 h; in short: as §1
[12] = test system: HaCaT; assay: Cytotoxicity against human HaCaT cells after 48 hrs by sulforhodamine B assay; type: cell-based
[13] = test system: NCI/ADR-RES; assay: Antiproliferative activity against human NCI/ADR-RES cells assessed as tumor growth inhibition after 48 hrs by sulforhodamine B assay; type: functional; in short: as §1
[14] = test system: MCF7; assay: Antiproliferative activity against human MCF7 cells assessed as tumor growth inhibition after 48 hrs by sulforhodamine B assay; type: functional; conditions: MCF7, 48 h; in short: as §1
[15] = test system: HaCaT; assay: Cytotoxicity against human HaCaT cells assessed as tumor growth inhibition after 48 hrs by sulforhodamine B assay; type: cell-based
In short: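 Non-tumor lines (human HaCaT keratinocytes; Vero) in RPMI 1640 with 5% FBS, with penicillin/streptomycin added to experimental cultures. 48 h exposure at 0.25–250 µg/mL (DMSO/RPMI), 37 °C, 5% CO2. TCA fixation at time zero and at end, sulforhodamine B protein stain, absorbance 540 nm. TGI (total growth inhibition) from non-linear regression of the dose-response curve.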

[16] = Antiproliferative activity against human OVCAR3 cells assessed as tumor growth inhibition after 48 hrs by sulforhodamine B assay; type: functional; conditions: OVCAR-3, 48 h; in short: as §1

SMILES: CCCCCCCCCCCCCCCCCC(=O)N1CCOCC1
- TGI [1]: 161 µg/mL (≈ 455 µM)
- GI50 [2]: 39.9 µg/mL (≈ 113 µM)
- GI50 [3]: 53.1 µg/mL (≈ 150 µM)
- TGI [4]: 102 µg/mL (≈ 290 µM)
- TGI [5]: 85.6 µg/mL (≈ 242 µM)
- GI50 [6]: 33.1 µg/mL (≈ 93.6 µM)
- TGI [7]: 82.6 µg/mL (≈ 234 µM)
- GI50 [8]: 41.1 µg/mL (≈ 116 µM)
- GI50 [9]: 42.8 µg/mL (≈ 121 µM)
- GI50 [10]: 43.3 µg/mL (≈ 122 µM)
- GI50 [11]: 41.1 µg/mL (≈ 116 µM)
- LC50 [12]: 41.5 µg/mL (≈ 117 µM)
- TGI [13]: 86.9 µg/mL (≈ 246 µM)
- TGI [14]: 81.7 µg/mL (≈ 231 µM)
- TGI [15]: 94.2 µg/mL (≈ 266 µM)
- TGI [16]: 111 µg/mL (≈ 314 µM)

SMILES: CCCCCCCCCCCCCCCC(=O)NCCO [PALMIDROL]
- TGI [1]: > 250 µg/mL
- TGI [4]: > 250 µg/mL
- TGI [5]: > 250 µg/mL
- GI50 [6]: 158 µg/mL (≈ 527 µM)
- TGI [7]: > 250 µg/mL
- TGI [13]: > 250 µg/mL
- TGI [14]: > 250 µg/mL
- TGI [15]: > 250 µg/mL
- TGI [16]: > 250 µg/mL

SMILES: CCCCCC[C@@H](O)C/C=C\CCCCCCCC(=O)NCc1ccccc1
- TGI [1]: 179 µg/mL (≈ 461 µM)
- GI50 [2]: 8.6 µg/mL (≈ 22.2 µM)
- GI50 [3]: 32.3 µg/mL (≈ 83.3 µM)
- TGI [4]: 123 µg/mL (≈ 316 µM)
- TGI [5]: 71.5 µg/mL (≈ 184 µM)
- GI50 [6]: 8.6 µg/mL (≈ 22.2 µM)
- TGI [7]: 47.5 µg/mL (≈ 123 µM)
- GI50 [8]: 123 µg/mL (≈ 316 µM)
- GI50 [9]: 37.8 µg/mL (≈ 97.5 µM)
- GI50 [10]: 31.6 µg/mL (≈ 81.5 µM)
- GI50 [11]: 32.3 µg/mL (≈ 83.3 µM)
- LC50 [12]: 30.8 µg/mL (≈ 79.5 µM)
- TGI [13]: 46.6 µg/mL (≈ 120 µM)
- TGI [14]: 104 µg/mL (≈ 270 µM)
- TGI [15]: 66.5 µg/mL (≈ 172 µM)
- TGI [16]: 86 µg/mL (≈ 222 µM)

SMILES: CCCCCCCC/C=C\CCCCCCCC(=O)NCCO [OLEOYLETHANOLAMIDE]
- TGI [1]: 81 µg/mL (≈ 249 µM)
- GI50 [2]: 27.3 µg/mL (≈ 83.9 µM)
- GI50 [3]: 36.5 µg/mL (≈ 112 µM)
- TGI [4]: 44.2 µg/mL (≈ 136 µM)
- TGI [5]: 64.6 µg/mL (≈ 198 µM)
- GI50 [6]: 9.1 µg/mL (≈ 28 µM)
- TGI [7]: 51.3 µg/mL (≈ 158 µM)
- GI50 [8]: 16.9 µg/mL (≈ 51.9 µM)
- GI50 [9]: 25.9 µg/mL (≈ 79.6 µM)
- GI50 [10]: 35.4 µg/mL (≈ 109 µM)
- GI50 [11]: 35.4 µg/mL (≈ 109 µM)
- LC50 [12]: 14.4 µg/mL (≈ 44.2 µM)
- TGI [13]: 39.5 µg/mL (≈ 121 µM)
- TGI [14]: 66.7 µg/mL (≈ 205 µM)
- TGI [15]: 53.5 µg/mL (≈ 164 µM)
- TGI [16]: 71.7 µg/mL (≈ 220 µM)

SMILES: CCCCCCCCCCCCCCCCCC(=O)NCCO [N-(2-HYDROXYETHYL)STEARAMIDE]
- TGI [1]: > 250 µg/mL
- GI50 [2]: 117 µg/mL (≈ 357 µM)
- TGI [4]: > 250 µg/mL
- TGI [5]: > 250 µg/mL
- GI50 [6]: 158 µg/mL (≈ 481 µM)
- TGI [7]: > 250 µg/mL
- GI50 [8]: 75.6 µg/mL (≈ 231 µM)
- GI50 [9]: 130 µg/mL (≈ 395 µM)
- GI50 [10]: 158 µg/mL (≈ 481 µM)
- LC50 [12]: 117.7 µg/mL (≈ 359 µM)
- TGI [13]: > 250 µg/mL
- TGI [14]: > 250 µg/mL
- TGI [15]: > 250 µg/mL
- TGI [16]: > 250 µg/mL

SMILES: CCCCC/C=C\C/C=C\CCCCCCCC(=O)N[C@@H](C)c1ccccc1
- TGI [1]: 38.9 µg/mL (≈ 101 µM)
- GI50 [2]: 0.7 µg/mL (≈ 1.82 µM)
- GI50 [3]: 6.1 µg/mL (≈ 15.9 µM)
- TGI [4]: 7.7 µg/mL (≈ 20.1 µM)
- TGI [5]: 7.7 µg/mL (≈ 20.1 µM)
- GI50 [6]: 3 µg/mL (≈ 7.82 µM)
- TGI [7]: 5.1 µg/mL (≈ 13.3 µM)
- GI50 [8]: 6.8 µg/mL (≈ 17.7 µM)
- GI50 [9]: 5.3 µg/mL (≈ 13.8 µM)
- GI50 [10]: 3.5 µg/mL (≈ 9.12 µM)
- GI50 [11]: 3.2 µg/mL (≈ 8.34 µM)
- LC50 [12]: 1.3 µg/mL (≈ 3.39 µM)
- TGI [13]: 16.4 µg/mL (≈ 42.8 µM)
- TGI [14]: 38.6 µg/mL (≈ 101 µM)
- TGI [15]: 77.2 µg/mL (≈ 201 µM)
- TGI [16]: 20 µg/mL (≈ 52.1 µM)

SMILES: CCCCCCCC/C=C\CCCCCCCC(=O)N[C@@H](C)c1ccccc1
- TGI [1]: 49.3 µg/mL (≈ 128 µM)
- GI50 [2]: 5.1 µg/mL (≈ 13.2 µM)
- GI50 [3]: 15.2 µg/mL (≈ 39.4 µM)
- TGI [4]: 47.1 µg/mL (≈ 122 µM)
- TGI [5]: 45.8 µg/mL (≈ 119 µM)
- GI50 [6]: 0.3 µg/mL (≈ 0.778 µM)
- TGI [7]: 17.8 µg/mL (≈ 46.2 µM)
- GI50 [8]: 13.7 µg/mL (≈ 35.5 µM)
- GI50 [9]: 7.17 µg/mL (≈ 18.6 µM)
- GI50 [10]: 10.5 µg/mL (≈ 27.2 µM)
- GI50 [11]: 10.3 µg/mL (≈ 26.7 µM)
- LC50 [12]: 6.4 µg/mL (≈ 16.6 µM)
- TGI [13]: 7.1 µg/mL (≈ 18.4 µM)
- TGI [14]: 43 µg/mL (≈ 112 µM)
- TGI [15]: 36.8 µg/mL (≈ 95.4 µM)
- TGI [16]: 45.5 µg/mL (≈ 118 µM)

SMILES: CCCCCCCC/C=C\CCCCCCCC(=O)N1CCCCC1
- TGI [1]: 40.7 µg/mL (≈ 116 µM)
- GI50 [2]: 6.7 µg/mL (≈ 19.2 µM)
- GI50 [3]: 23 µg/mL (≈ 65.8 µM)
- TGI [4]: 31.8 µg/mL (≈ 91 µM)
- TGI [5]: 40.7 µg/mL (≈ 116 µM)
- GI50 [6]: 7.7 µg/mL (≈ 22 µM)
- TGI [7]: 25 µg/mL (≈ 71.5 µM)
- GI50 [8]: 8.7 µg/mL (≈ 24.9 µM)
- GI50 [9]: 7.6 µg/mL (≈ 21.7 µM)
- GI50 [10]: 9.3 µg/mL (≈ 26.6 µM)
- GI50 [11]: 10.6 µg/mL (≈ 30.3 µM)
- LC50 [12]: 7.7 µg/mL (≈ 22 µM)
- TGI [13]: 47.4 µg/mL (≈ 136 µM)
- TGI [14]: 33.3 µg/mL (≈ 95.3 µM)
- TGI [15]: 47.9 µg/mL (≈ 137 µM)
- TGI [16]: 35.4 µg/mL (≈ 101 µM)

SMILES: CCCCCCCCCCCCCCCCCC(=O)N[C@H](C)c1ccccc1
- TGI [1]: > 250 µg/mL
- GI50 [2]: 161 µg/mL (≈ 414 µM)
- TGI [4]: > 250 µg/mL
- TGI [5]: > 250 µg/mL
- GI50 [6]: 25.7 µg/mL (≈ 66.3 µM)
- TGI [7]: > 250 µg/mL
- GI50 [9]: 0.06 µg/mL (≈ 0.155 µM)
- TGI [13]: > 250 µg/mL
- TGI [14]: > 250 µg/mL
- TGI [15]: > 250 µg/mL
- TGI [16]: > 250 µg/mL

SMILES: CCCCCCCCCCCCCCCCCC(=O)N[C@@H](C)c1ccccc1
- TGI [1]: > 250 µg/mL
- TGI [4]: > 250 µg/mL
- TGI [5]: > 250 µg/mL
- TGI [7]: > 250 µg/mL
- LC50 [12]: 69.5 µg/mL (≈ 179 µM)
- TGI [13]: > 250 µg/mL
- TGI [14]: > 250 µg/mL
- TGI [15]: > 250 µg/mL
- TGI [16]: > 250 µg/mL
